{"source": "paper PMC3032767", "about": "(Journal of cellular physiology, 2008)", "key": {"VEGFR1": {"target": "VEGFR1 (Homo sapiens, UniProt P17948)", "sequence (P17948 27-1338, species assumed)": "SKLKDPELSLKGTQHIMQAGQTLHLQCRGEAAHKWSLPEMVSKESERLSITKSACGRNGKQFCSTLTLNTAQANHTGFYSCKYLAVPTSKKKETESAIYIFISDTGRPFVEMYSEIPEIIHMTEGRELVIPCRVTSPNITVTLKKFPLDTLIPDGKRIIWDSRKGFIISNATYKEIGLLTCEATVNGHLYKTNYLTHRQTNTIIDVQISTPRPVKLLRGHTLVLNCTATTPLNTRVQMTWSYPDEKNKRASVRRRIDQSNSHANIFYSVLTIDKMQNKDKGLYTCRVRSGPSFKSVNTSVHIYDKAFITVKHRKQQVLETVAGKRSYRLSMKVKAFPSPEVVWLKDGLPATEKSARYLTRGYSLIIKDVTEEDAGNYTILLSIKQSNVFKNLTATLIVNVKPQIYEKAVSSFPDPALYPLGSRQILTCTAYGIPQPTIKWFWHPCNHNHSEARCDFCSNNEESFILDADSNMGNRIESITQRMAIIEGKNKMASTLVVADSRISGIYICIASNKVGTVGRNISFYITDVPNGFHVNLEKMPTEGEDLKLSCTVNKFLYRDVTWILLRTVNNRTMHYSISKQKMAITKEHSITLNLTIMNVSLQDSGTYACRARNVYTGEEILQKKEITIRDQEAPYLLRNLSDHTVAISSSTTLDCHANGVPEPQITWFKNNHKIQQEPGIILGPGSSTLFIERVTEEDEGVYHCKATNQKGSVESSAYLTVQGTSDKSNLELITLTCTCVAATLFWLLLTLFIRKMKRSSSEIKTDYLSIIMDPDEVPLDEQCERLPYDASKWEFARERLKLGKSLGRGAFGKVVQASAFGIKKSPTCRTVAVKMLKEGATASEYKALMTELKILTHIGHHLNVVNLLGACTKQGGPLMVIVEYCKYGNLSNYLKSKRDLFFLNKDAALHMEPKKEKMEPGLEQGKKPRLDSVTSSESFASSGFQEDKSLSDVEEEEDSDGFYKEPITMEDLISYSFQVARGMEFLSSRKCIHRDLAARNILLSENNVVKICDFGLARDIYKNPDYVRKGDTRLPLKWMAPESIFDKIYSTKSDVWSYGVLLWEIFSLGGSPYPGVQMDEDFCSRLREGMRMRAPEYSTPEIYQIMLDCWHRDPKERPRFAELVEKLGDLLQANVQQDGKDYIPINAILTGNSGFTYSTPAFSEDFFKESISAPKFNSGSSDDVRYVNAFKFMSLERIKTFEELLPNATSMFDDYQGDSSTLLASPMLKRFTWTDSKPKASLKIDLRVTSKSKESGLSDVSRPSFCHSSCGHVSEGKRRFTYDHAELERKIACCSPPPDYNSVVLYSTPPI", "experiment": "Kinase inhibition assay", "type": "biochemical", "in_short": "(§1)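 Kinase activity was measured by commercial services. IC50 is the mean of 3 independent experiments.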"}, "VEGFR2": {"target": "VEGFR2 (Homo sapiens, UniProt P35968)", "experiment": "Kinase inhibition assay", "type": "biochemical", "in_short": "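Kinase inhibition was run by commercial services, with the test compound supplied as a DMSO stock. IC50 is the mean from 3 independent experiments.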"}, "FGFR1": {"target": "FGFR1 (Homo sapiens, UniProt P11362)", "sequence (P11362 22-822, species assumed)": "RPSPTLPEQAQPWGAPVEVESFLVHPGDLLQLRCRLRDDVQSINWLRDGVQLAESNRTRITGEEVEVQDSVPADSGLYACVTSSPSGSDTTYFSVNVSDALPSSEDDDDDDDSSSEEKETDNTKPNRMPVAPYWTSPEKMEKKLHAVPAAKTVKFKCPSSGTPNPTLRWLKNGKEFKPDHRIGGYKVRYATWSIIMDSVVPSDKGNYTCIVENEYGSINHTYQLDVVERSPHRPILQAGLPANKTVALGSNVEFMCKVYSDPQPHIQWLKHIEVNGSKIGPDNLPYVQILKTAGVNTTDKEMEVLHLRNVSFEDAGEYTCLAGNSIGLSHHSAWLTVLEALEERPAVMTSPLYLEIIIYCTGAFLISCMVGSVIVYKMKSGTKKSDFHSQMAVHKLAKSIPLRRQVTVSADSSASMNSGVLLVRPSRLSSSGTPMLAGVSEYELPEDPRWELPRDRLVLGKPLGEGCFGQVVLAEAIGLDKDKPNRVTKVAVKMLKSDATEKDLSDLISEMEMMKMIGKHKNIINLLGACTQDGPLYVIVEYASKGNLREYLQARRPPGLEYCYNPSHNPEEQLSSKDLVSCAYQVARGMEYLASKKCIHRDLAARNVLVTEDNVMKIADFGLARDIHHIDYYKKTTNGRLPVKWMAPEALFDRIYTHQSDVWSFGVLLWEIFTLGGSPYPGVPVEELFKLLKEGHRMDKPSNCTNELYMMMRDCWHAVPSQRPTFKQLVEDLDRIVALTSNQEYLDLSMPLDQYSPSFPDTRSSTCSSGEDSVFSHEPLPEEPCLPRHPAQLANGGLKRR", "experiment": "Kinase inhibition assay", "type": "biochemical", "in_short": "as §1"}, "FGFR2": {"target": "FGFR2 (Homo sapiens, UniProt P21802)", "sequence (P21802 22-821, species assumed)": "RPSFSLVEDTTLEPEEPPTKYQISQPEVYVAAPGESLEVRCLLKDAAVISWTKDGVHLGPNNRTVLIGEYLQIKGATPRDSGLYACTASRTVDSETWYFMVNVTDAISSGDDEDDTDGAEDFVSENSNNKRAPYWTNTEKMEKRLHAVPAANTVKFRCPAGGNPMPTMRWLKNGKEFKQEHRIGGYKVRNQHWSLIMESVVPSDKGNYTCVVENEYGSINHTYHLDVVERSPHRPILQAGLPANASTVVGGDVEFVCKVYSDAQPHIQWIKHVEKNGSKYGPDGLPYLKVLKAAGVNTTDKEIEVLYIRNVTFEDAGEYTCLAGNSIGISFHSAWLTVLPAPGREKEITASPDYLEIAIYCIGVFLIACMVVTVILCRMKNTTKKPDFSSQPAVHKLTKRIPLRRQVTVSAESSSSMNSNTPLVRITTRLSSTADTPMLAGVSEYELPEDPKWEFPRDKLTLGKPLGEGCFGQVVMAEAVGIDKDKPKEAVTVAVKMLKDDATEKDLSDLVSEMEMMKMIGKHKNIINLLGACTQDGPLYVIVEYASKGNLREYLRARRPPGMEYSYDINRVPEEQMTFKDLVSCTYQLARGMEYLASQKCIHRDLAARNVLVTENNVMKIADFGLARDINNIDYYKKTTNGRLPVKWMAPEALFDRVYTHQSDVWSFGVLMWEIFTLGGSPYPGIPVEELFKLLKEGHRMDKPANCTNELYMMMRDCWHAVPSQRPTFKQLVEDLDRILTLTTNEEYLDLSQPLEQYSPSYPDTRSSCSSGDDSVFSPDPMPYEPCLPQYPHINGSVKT", "experiment": "Kinase inhibition assay", "type": "biochemical", "in_short": "as §1"}, "PDGFRβ": {"target": "PDGFRβ (Homo sapiens, UniProt P09619)", "experiment": "Kinase inhibition assay", "type": "biochemical", "in_short": "as §1"}, "Fgr": {"target": "Fgr (Homo sapiens, UniProt P09769)", "sequence (P09769 whole entry, species assumed)": "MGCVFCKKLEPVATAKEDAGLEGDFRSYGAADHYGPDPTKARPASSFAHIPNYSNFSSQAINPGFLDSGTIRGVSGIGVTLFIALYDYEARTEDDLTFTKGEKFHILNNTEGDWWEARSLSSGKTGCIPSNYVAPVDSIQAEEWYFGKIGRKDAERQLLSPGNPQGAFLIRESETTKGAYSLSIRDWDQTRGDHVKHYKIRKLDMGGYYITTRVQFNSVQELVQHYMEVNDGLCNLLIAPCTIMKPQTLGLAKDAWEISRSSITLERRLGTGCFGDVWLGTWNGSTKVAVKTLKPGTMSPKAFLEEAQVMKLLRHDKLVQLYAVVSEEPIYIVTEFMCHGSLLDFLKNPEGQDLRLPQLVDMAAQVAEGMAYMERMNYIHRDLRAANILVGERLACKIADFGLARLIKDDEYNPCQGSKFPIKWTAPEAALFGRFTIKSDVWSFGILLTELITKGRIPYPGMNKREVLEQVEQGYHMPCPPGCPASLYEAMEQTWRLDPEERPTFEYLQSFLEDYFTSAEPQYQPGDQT", "experiment": "Kinase inhibition assay", "type": "biochemical", "in_short": "as §1"}, "Fyn": {"target": "Fyn (Homo sapiens, UniProt P06241)", "experiment": "Kinase inhibition assay", "type": "biochemical", "in_short": "as §1"}, "Hck": {"target": "Hck (Homo sapiens, UniProt P08631)", "experiment": "Kinase inhibition assay", "type": "biochemical", "in_short": "as §1"}, "Lck": {"target": "Lck (Homo sapiens, UniProt P06239)", "sequence (P06239 whole entry, species assumed)": "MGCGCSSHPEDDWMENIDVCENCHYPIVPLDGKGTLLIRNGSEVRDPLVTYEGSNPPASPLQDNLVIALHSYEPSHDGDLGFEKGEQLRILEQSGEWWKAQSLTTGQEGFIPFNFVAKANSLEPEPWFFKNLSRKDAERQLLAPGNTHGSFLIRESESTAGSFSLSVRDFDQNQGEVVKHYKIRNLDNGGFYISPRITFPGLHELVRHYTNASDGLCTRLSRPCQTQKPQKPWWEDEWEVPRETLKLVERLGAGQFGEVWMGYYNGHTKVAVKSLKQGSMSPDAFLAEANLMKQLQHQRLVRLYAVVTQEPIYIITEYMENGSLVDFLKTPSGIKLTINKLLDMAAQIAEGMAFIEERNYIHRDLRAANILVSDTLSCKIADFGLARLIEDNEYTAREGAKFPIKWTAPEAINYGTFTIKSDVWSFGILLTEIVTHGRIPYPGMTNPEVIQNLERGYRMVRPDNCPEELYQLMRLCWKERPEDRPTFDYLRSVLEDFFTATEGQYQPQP", "experiment": "Kinase inhibition assay", "type": "biochemical"}, "Lyn": {"target": "Lyn (Homo sapiens, UniProt P07948)", "sequence (P07948 whole entry, species assumed)": "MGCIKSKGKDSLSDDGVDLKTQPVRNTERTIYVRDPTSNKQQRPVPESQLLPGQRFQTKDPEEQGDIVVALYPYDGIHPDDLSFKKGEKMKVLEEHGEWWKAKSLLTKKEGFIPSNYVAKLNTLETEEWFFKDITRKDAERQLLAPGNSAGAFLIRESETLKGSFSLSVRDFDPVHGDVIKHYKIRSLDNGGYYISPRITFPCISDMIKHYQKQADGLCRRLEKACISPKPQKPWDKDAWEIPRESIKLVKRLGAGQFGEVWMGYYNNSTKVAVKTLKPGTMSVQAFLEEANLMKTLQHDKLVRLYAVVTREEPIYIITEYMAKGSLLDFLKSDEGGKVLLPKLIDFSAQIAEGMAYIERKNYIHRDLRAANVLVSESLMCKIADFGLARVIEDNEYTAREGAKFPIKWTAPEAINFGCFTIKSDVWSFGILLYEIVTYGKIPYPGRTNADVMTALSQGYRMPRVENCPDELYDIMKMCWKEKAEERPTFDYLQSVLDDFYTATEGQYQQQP", "experiment": "Kinase inhibition assay", "type": "biochemical", "in_short": "as §1"}, "Src": {"target": "Src (Homo sapiens, UniProt P12931)", "sequence (P12931 whole entry, species assumed)": "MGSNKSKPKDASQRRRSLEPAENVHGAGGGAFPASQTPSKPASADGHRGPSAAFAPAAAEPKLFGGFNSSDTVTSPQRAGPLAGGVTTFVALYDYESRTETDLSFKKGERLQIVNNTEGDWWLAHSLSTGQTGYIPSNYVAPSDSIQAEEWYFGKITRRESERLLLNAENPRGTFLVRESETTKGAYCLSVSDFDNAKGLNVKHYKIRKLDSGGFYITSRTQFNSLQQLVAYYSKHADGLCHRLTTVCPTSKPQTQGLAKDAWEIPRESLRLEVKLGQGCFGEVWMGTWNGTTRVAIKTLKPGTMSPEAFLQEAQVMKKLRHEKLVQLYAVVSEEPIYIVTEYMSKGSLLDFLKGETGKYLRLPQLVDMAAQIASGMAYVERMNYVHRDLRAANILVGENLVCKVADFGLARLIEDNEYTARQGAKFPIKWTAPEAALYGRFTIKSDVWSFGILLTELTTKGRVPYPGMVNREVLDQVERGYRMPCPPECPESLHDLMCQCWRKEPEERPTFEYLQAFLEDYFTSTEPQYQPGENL", "experiment": "Kinase inhibition assay", "type": "biochemical"}, "Yes": {"target": "Yes (Homo sapiens, UniProt P07947)", "experiment": "Kinase inhibition assay", "type": "biochemical", "in_short": "as §1"}, "[1]": {"system": "human retinal microvascular EC", "experiment": "Endothelial cell proliferation assay", "type": "cell-based", "settings": "48 hr; 10% FBS, 50 ng/mL rhVEGF; mean ± SEM, N= 3", "in_short": "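Human retinal microvascular EC were grown 48 hr with test compound (2 nM–5 µM) or DMSO vehicle in medium containing 10% FBS, 50 µg/mL heparin and 50 ng/mL rhVEGF. Cell number was read by XTT assay.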"}, "[2]": {"system": "VEGF-induced phosphorylation of extracellular signal-regulated kinase (ERK)", "experiment": "Western blot of VEGF-induced signaling in microvascular EC", "type": "cell-based, human", "settings": "1 µM for 1 hr, then rhVEGF 50 ng/ml 10 min", "in_short": "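Endothelial cells were held overnight in serum- and growth factor-free medium before test compound exposure. After 10 min rhVEGF, cells were lysed and blotted for phosphorylated Erk1/2, with total STAT3 as loading control. Comparison groups were no-VEGF and VEGF-only cultures.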"}, "[3]": {"system": "laser-induced choroidal neovascularization (CNV)", "experiment": "Mouse model of laser-induced CNV", "type": "in vivo, C57BL/6 mice", "settings": "14 days"}, "[4]": {"experiment": "Ocular tissue levels after i.p. dosing in mice", "type": "in vivo, C57BL/6 mice", "settings": "C57BL/6, mouse, ip, 5 mg/kg", "in_short": "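C57BL/6 mice (15–20 g) got 5 mg/kg test compound i.p. twice daily for 4 days, then a single dose on Day 5. Eyes were taken 5 hr later, dissected into retina and sclera/choroid eye cups, and pooled (N=2–4). Tissue was homogenized in RIPA, extracted with acetonitrile containing internal standards and quantified by LC/MS/MS against standards made in naive tissue.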"}, "[5]": {"experiment": "Pharmacokinetics after topical dosing in mice", "type": "in vivo, C57BL/6 mice", "settings": "for Plasma concentration (below level of detection): mouse, topical 1% TG100801, all time points, analyte = labelled compound"}, "[6]": {"experiment": "Oral and intravenous administration, systemic exposure", "type": "in vivo", "settings": "data not shown; for Oral bioavailability: oral administration"}, "[7]": {"experiment": "Body weight and tolerability in the mouse CNV study", "type": "in vivo", "settings": "14 days"}, "[8]": {"experiment": "Ocular safety assessment in rabbits", "type": "in vivo, Dutch Belted rabbits", "settings": "rabbit, 1% topical four times per day for 28 days", "in_short": "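Dutch Belted rabbits (1.7–2.2 kg) had baseline gross and slit lamp exams. Each eye then received 40 µL of 1% test prodrug or vehicle topically four times daily for 28 days. Gross exams were done daily and slit lamp exams weekly. On Day 29, final exams and ERGs were done, then eyes were taken for histopathology.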"}, "[9]": {"experiment": "Ocular distribution of 14C-TG100801", "type": "in vivo, Dutch-Belted rabbit", "settings": "rabbit, 30 min after single 40 µL topical 1% TG100801 containing 14C-TG100801, left eye; liquid scintillation counter", "in_short": "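A single male Dutch-Belted rabbit (2.1 kg) received 25 µCi of 14C label in the dose. The label sits on a position kept after prodrug conversion, so counts cover prodrug plus active drug. About 30 mL blood was taken 30 min post-instillation. Blood and plasma were counted directly by liquid scintillation.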"}, "[10]": {"system": "retinal edema after retinal vein thrombosis", "type": "in vivo, Long Evans rats", "in_short": "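Long Evans rats (250–275 g) got i.v. Rose Bengal (20 mg/kg), then laser thrombosis of one vein in the right eye. Both eyes received 10 µL test prodrug (0.3–1%) or vehicle, 5 doses over 3 days. Edema Index = (right AUC − left AUC)/left AUC. Scoring was blinded, n=9–11.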"}, "[11]": {"system": "retinal edema after retinal vein thrombosis", "experiment": "Rat model of retinal vein occlusion, retinal thickness by OCT", "type": "in vivo, Long Evans rats", "settings": "topical 1% TG100801", "in_short": "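The same Rose Bengal/laser vein-occlusion protocol and 5-dose topical schedule were used, with 1% test prodrug or vehicle; naive eyes served as comparators. Under ketamine/xylazine, vertical OCT scans covered 5 mm from the optic disc edge. Thickness was calculated at 6 evenly spaced points, and retinal area was derived. Assessment was blinded, n=17–21.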"}, "kinase": {"system": "kinase", "experiment": "Anti-kinase activity of the prodrug", "type": "biochemical", "settings": "data not shown"}, "[12]": {"system": "retinal and choroidal neovascularization", "settings": "topical administration to the eye; ref Takahashi et al., 2003; cited from earlier work"}, "[13]": {"system": "subfoveal choroidal neovascularization (CNV) due to AMD", "settings": "intraocular injections every 6 weeks; ref Gragoudas et al., 2004; cited from earlier work"}}, "note": "Like-named read-outs stand apart in the source and are kept apart here.", "data": [{"molecule": "Cc1cc(-c2cc(O)ccc2Cl)cc2nnc(Nc3ccc(OCCN4CCCC4)cc3)nc12", "note": "[TG100572, 4-chloro-3-(5-methyl-3-{[4-(2-pyrrolidin-1-ylethoxy)phenyl]amino}-1,2,4-benzotriazin-7-yl)phenol]", "values": [{"measurement": "IC50", "setting": "VEGFR1", "result": 2, "unit": "nM"}, {"measurement": "IC50", "setting": "VEGFR2", "result": 7, "unit": "nM"}, {"measurement": "IC50", "setting": "FGFR1", "result": 2, "unit": "nM"}, {"measurement": "IC50", "setting": "FGFR2", "result": 16, "unit": "nM"}, {"measurement": "IC50", "setting": "PDGFRβ", "result": 13, "unit": "nM"}, {"measurement": "IC50", "setting": "Fgr", "result": 5, "unit": "nM"}, {"measurement": "IC50", "setting": "Fyn", "result": 0.5, "unit": "nM"}, {"measurement": "IC50", "setting": "Hck", "result": 6, "unit": "nM"}, {"measurement": "IC50", "setting": "Lck", "result": 0.1, "unit": "nM"}, {"measurement": "IC50", "setting": "Lyn", "result": 0.4, "unit": "nM"}, {"measurement": "IC50", "setting": "Src", "result": 1, "unit": "nM"}, {"measurement": "IC50", "setting": "Yes", "result": 0.2, "unit": "nM"}, {"measurement": "ED50, inhibition of vascular endothelial cell proliferation", "setting": "[1]", "result": "610 ± 71", "unit": "nM"}, {"measurement": "VEGF-induced phosphorylation of ERK", "setting": "[2]", "result": "blocked VEGF-induced phosphorylation of extracellular signal-regulated kinase (ERK)"}, {"measurement": "Reduction of CNV area compared to vehicle", "setting": "[3]; TG100572 5 mg/kg i.p. daily, P< 0.001", "result": 40, "unit": "%"}, {"measurement": "concentration at 5 h", "setting": "[4]; choroid/sclera", "result": 9000, "unit": "nM"}, {"measurement": "concentration at 5 h", "setting": "[4]; retina", "result": 818, "unit": "nM"}, {"measurement": "AUC(0-t)", "setting": "[5]; C57BL/6, mouse, posterior eyecup (sclera/choroid/retina), topical or ocular, 1 %", "result": 6.8, "unit": "µM·h"}, {"measurement": "Tmax", "setting": "[5]; C57BL/6, mouse, sclera/choroid, topical or ocular, 1 %", "result": 1, "unit": "h"}, {"measurement": "Plasma concentration (below level of detection)", "setting": "[5]", "result": "< 2", "unit": "nM"}, {"measurement": "Clearance after intravenous administration", "setting": "[6]", "result": "rapidly cleared"}, {"measurement": "Oral bioavailability", "setting": "[6]", "result": "oral administration does not result in detectable levels in the circulation"}, {"measurement": "Body weight loss over the study", "setting": "[7]; TG100572 5 mg/kg i.p. daily, vehicle gained 1%, P= 0.006", "result": 11, "unit": "%"}]}, {"molecule": "Cc1cc(-c2cc(OC(=O)c3ccccc3)ccc2Cl)cc2nnc(Nc3ccc(OCCN4CCCC4)cc3)nc12", "note": "[TG100801, 4-chloro-3-(5-methyl-3-{[4-(2-pyrrolidin-1-ylethoxy)phenyl]amino}-1,2,4-benzotriazin-7-yl)phenyl benzoate]", "values": [{"measurement": "Reduction of CNV area relative to vehicle", "setting": "[3]; topical 1% TG100801 twice a day, P= 0.036", "result": 58, "unit": "%"}, {"measurement": "Plasma concentration (below level of detection)", "setting": "[5]", "result": "< 2", "unit": "nM"}, {"measurement": "Daily gross exams and weekly slit lamp exams", "setting": "[8]", "result": "did not detect ocular changes beyond baseline responses"}, {"measurement": "Electroretinograms (ERG) pre- and post-study", "setting": "[8]", "result": "no meaningful changes"}, {"measurement": "Ocular histopathology at study end", "setting": "[8]", "result": "normal ocular histology"}, {"measurement": "Ocular tolerability, overall judgement", "setting": "[8]", "result": "well-tolerated"}, {"measurement": "Body weight during the study", "setting": "[8]; data not shown", "result": "did not lose weight"}, {"measurement": "Radioactivity in plasma samples", "setting": "[9]", "result": "absence of detectable radioactivity"}, {"measurement": "Reduction in edema (Edema Index, fluorescein leakage) vs vehicle", "setting": "[10]; topical 0.3% TG100801, 5 applications over 3 days, P= 0.002", "result": 47, "unit": "%"}, {"measurement": "Reduction in edema (Edema Index, fluorescein leakage) vs vehicle", "setting": "[10]; topical 1% TG100801, 5 applications over 3 days, P = 0.039", "result": 32, "unit": "%"}, {"measurement": "Average retinal area in the region encompassed by the OCT scans", "setting": "[11]; thrombosed eyes, naive 203 ± 2, vehicle 327 ± 23", "result": "257 ± 13", "unit": "µm^2"}, {"measurement": "Reduction of retinal thickness vs vehicle at points along 5 mm OCT scans", "setting": "[11]; 5 out of 6 points, P< 0.05", "result": "15–26%"}, {"measurement": "Reduction of average retinal area vs vehicle-treated group", "setting": "[11]; P= 0.013", "result": 21, "unit": "%"}, {"measurement": "Anti-kinase activity", "setting": "kinase", "result": "does not display meaningful anti-kinase activity"}, {"measurement": "Clearance after intravenous administration", "setting": "[6]", "result": "rapidly cleared"}, {"measurement": "Oral bioavailability", "setting": "[6]", "result": "oral administration does not result in detectable levels in the circulation"}, {"measurement": "Ocular tolerability by slit lamp examination", "setting": "[7]; mouse, topical 0.6% and 1% twice a day", "result": "well tolerated with no signs of irritation, inflammation, or other ocular toxicity"}]}, {"molecule": "NC(=O)Cc1cccc(C(=O)c2ccccc2)c1N", "note": "[nepafenac]", "values": [{"measurement": "Effect on retinal and choroidal neovascularization", "setting": "[12]", "result": "inhibits retinal and choroidal neovascularization"}]}, {"molecule": "pegaptanib", "values": [{"measurement": "Severe vision loss over 1 year", "setting": "[13]", "result": "reduction in severe vision loss"}]}]}
